Measured values from ChEMBL document CHEMBL3992547, “Antimicrobial activity of rhodanine-3-acetic acid derivatives” (Bioorg Med Chem, 2017).
In brackets after ≈: the same amount, converted by molar mass. Activity calls are given as the source filed them. No cut-off for these calls is given here.

Key:
Candida albicans [1] = assay: Antifungal activity against Candida albicans ATCC 44859 after 24 hrs by microdilution broth assay; format: functional; settings: ATCC 44859, 24 h
In short: (§1)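 Broth microdilution per CLSI M27-A3 and M38-A2 in RPMI 1640 with glutamine, buffered to pH 7.0 with MOPS. Compounds are diluted in DMSO. Final inoculum is 5 × 10³ CFU/mL for yeasts and 0.5–5 × 10⁴ CFU/mL for moulds. Plates are incubated in the dark at 35 °C in humid air and read visually and/or at 540 nm after 24 and 48 h. MIC is ≥80% growth reduction (IC₈₀) for yeasts and ≥50% (IC₅₀) for filamentous fungi.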

Mycobacterium kansasii [2] = assay: Antimycobacterial activity against Mycobacterium kansasii isolate 6509/96 after 21 days by micromethod; format: functional; settings: isolate 6509/96, 504 h
Klebsiella pneumoniae [3] = assay: Antibacterial activity against Klebsiella pneumoniae D 11750/08 up to 500 uM incubated for 24 to 48 hrs under dark condition by microdilution broth assay; format: functional
In short: (§2)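 Broth microdilution per M07-A07, modified, in Mueller-Hinton broth adjusted to pH 7.4 (±0.2). Inoculum is prepared in sterile water to McFarland 0.5 (1.5 × 10⁸ CFU/mL). Plates are incubated in the dark at 35 °C in humid air. MIC is read after 24 and 48 h as at least 95% growth reduction versus control (IC₉₅).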

Nakaseomyces glabratus [4] = assay: Antifungal activity against Candida glabrata 20/I after 24 hrs by microdilution broth assay; format: functional; in short: as §1
Mycobacterium avium [5] = assay: Antimycobacterial activity against Mycobacterium avium 330/88 measured after 14 days by micromethod; format: functional; settings: 330/88, 336 h
Candida tropicalis [6] = assay: Antifungal activity against Candida tropicalis 156 after 48 hrs by microdilution broth assay; format: functional; settings: Candida tropicalis, 156, 48 h; in short: as §1
[7] = Solubility of the compound in Sula's semisynthetic medium up to 1 mM; format: physicochemical
Trichosporon asahii [8] = assay: Antifungal activity against Trichosporon asahii 1188 after 48 hrs by microdilution broth assay; format: functional; settings: Trichosporon asahii, 1188, 48 h; in short: as §1
Candida albicans [9] = assay: Antifungal activity against Candida albicans ATCC 44859 after 48 hrs by microdilution broth assay; format: functional; settings: ATCC 44859, 48 h; in short: as §1
Mycobacterium kansasii [10] = assay: Antimycobacterial activity against Mycobacterium kansasii isolate 235/80 after 7 days by micromethod; format: functional; settings: isolate 235/80, 168 h
Pichia kudriavzevii = assay: Antifungal activity against Candida krusei E28 after 24 to 48 hrs hrs by microdilution broth assay; format: functional; in short: as §1
Klebsiella pneumoniae [11] = assay: Antibacterial activity against ESBL positive Klebsiella pneumoniae J 14368/08 up to 500 uM incubated for 24 to 48 hrs under dark condition by microdilution broth assay; format: functional; in short: as §2
[12] = system: Mycobacterium tuberculosis; assay: Antimycobacterial activity against Mycobacterium tuberculosis H37Rv 331/88 measured after 14 days by micromethod; format: functional; settings: H37Rv 331/88, 336 h
Mycobacterium kansasii [13] = assay: Antimycobacterial activity against Mycobacterium kansasii isolate 235/80 after 21 days by micromethod; format: functional; settings: isolate 235/80, 504 h
Candida tropicalis [14] = assay: Antifungal activity against Candida tropicalis 156 after 24 hrs by microdilution broth assay; format: functional; settings: Candida tropicalis, 156, 24 h; in short: as §1
Mycobacterium kansasii [15] = assay: Antimycobacterial activity against Mycobacterium kansasii isolate 235/80 after 14 days by micromethod; format: functional; settings: isolate 235/80, 336 h
Mycobacterium kansasii [16] = assay: Antimycobacterial activity against Mycobacterium kansasii isolate 6509/96 after 14 days by micromethod; format: functional; settings: isolate 6509/96, 336 h
Aspergillus fumigatus [17] = assay: Antifungal activity against Aspergillus fumigatus 231 after 24 hrs by microdilution broth assay; format: functional; settings: Aspergillus fumigatus, 231, 24 h; in short: as §1
Aspergillus fumigatus [18] = assay: Antifungal activity against Aspergillus fumigatus 231 after 48 hrs by microdilution broth assay; format: functional; settings: Aspergillus fumigatus, 231, 48 h; in short: as §1
[19] = system: Mycobacterium tuberculosis; assay: Antimycobacterial activity against Mycobacterium tuberculosis H37Rv 331/88 measured after 21 days by micromethod; format: functional; settings: H37Rv 331/88, 504 h
[20] = system: Trichophyton mentagrophytes; assay: Antifungal activity against Trichophyton mentagrophytes 445 after 72 hrs by microdilution broth assay; format: functional; settings: Trichophyton mentagrophytes, 445, 72 h
In short: (§3)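 Broth microdilution per CLSI M38-A2 in RPMI 1640 with glutamine, buffered to pH 7.0 with MOPS, with DMSO as diluent. Final inoculum is 0.5–5 × 10⁴ CFU/mL. Plates are incubated in the dark at 35 °C in humid air and read visually and/or at 540 nm after 72 and 120 h. MIC is at least 50% growth reduction versus control.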

Mycobacterium kansasii [21] = assay: Antimycobacterial activity against Mycobacterium kansasii isolate 6509/96 after 7 days by micromethod; format: functional; settings: isolate 6509/96, 168 h
Lichtheimia corymbifera = assay: Antifungal activity against Absidia corymbifera 272 after 24 to 48 hrs hrs by microdilution broth assay; format: functional; in short: as §1
Mycobacterium avium [22] = assay: Antimycobacterial activity against Mycobacterium avium 330/88 measured after 21 days by micromethod; format: functional; settings: 330/88, 504 h
Trichosporon asahii [23] = assay: Antifungal activity against Trichosporon asahii 1188 after 24 hrs by microdilution broth assay; format: functional; settings: Trichosporon asahii, 1188, 24 h; in short: as §1
[24] = system: Trichophyton mentagrophytes; assay: Antifungal activity against Trichophyton mentagrophytes 445 after 120 hrs by microdilution broth assay; format: functional; settings: Trichophyton mentagrophytes, 445, 120 h; in short: as §3
Nakaseomyces glabratus [25] = assay: Antifungal activity against Candida glabrata 20/I after 48 hrs by microdilution broth assay; format: functional; in short: as §1
Pseudomonas aeruginosa = assay: Antibacterial activity against Pseudomonas aeruginosa CCM 1961 up to 500 uM incubated for 24 to 48 hrs under dark condition by microdilution broth assay; format: functional; in short: as §2
Staphylococcus aureus [26] = assay: Antibacterial activity against Staphylococcus aureus CCM 4516/08 incubated for 24 hrs under dark condition by microdilution broth assay; format: functional; settings: CCM 4516/08, 24 h; in short: as §2
Escherichia coli [27] = assay: Antibacterial activity against Escherichia coli CCM 4517 incubated for 48 hrs under dark condition by microdilution broth assay; format: functional; settings: CCM 4517, 48 h; in short: as §2
Escherichia coli [28] = assay: Antibacterial activity against Escherichia coli CCM 4517 incubated for 24 hrs under dark condition by microdilution broth assay; format: functional; settings: CCM 4517, 24 h; in short: as §2
Staphylococcus aureus [29] = assay: Antibacterial activity against methicillin-resistant Staphylococcus aureus H 5996/08 incubated for 24 hrs under dark condition by microdilution broth assay; format: functional; settings: H 5996/08, 24 h
In short: (§4)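 Microdilution broth method modified per M07-A07, in Mueller-Hinton broth adjusted to pH 7.4 (±0.2). Inoculum made in sterile water to 0.5 McFarland (1.5 × 10⁸ CFU/mL). Plates incubated in the dark at 35 °C in a humid atmosphere, with reads at 24 and 48 h. MIC taken as at least 95% growth reduction (IC₉₅) versus control.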

Staphylococcus aureus [30] = assay: Antibacterial activity against Staphylococcus aureus CCM 4516/08 incubated for 48 hrs under dark condition by microdilution broth assay; format: functional; settings: CCM 4516/08, 48 h; in short: as §2
[31] = system: Staphylococcus epidermidis; assay: Antibacterial activity against Staphylococcus epidermidis H 6966/08 incubated for 24 hrs under dark condition by microdilution broth assay; format: functional; settings: H 6966/08, 24 h; in short: as §2
Enterococcus [32] = assay: Antibacterial activity against Enterococcus sp. J 14365/08 incubated for 48 hrs under dark condition by microdilution broth assay; settings: J 14365/08, 48 h
Enterococcus [33] = assay: Antibacterial activity against Enterococcus sp. J 14365/08 incubated for 24 hrs under dark condition by microdilution broth assay; settings: J 14365/08, 24 h
Staphylococcus aureus [34] = assay: Antibacterial activity against methicillin-resistant Staphylococcus aureus H 5996/08 incubated for 48 hrs under dark condition by microdilution broth assay; format: functional; settings: H 5996/08, 48 h; in short: as §4
[35] = system: Staphylococcus epidermidis; assay: Antibacterial activity against Staphylococcus epidermidis H 6966/08 incubated for 48 hrs under dark condition by microdilution broth assay; format: functional; settings: H 6966/08, 48 h; in short: as §2

SMILES | MIC80 (Candida albicans [1]) [µM] | MIC (Mycobacterium kansasii [2]) [µM] | Activity (Klebsiella pneumoniae [3]) | MIC80 (Nakaseomyces glabratus [4]) [µM] | MIC (Mycobacterium avium [5]) [µM] | MIC80 (Candida tropicalis [6]) [µM] | solubility [7] | MIC80 (Trichosporon asahii [8]) [µM] | MIC80 (Candida albicans [9]) [µM] | MIC (Mycobacterium kansasii [10]) [µM] | Activity (Pichia kudriavzevii) | Activity (Klebsiella pneumoniae [11]) | MIC [12] [µM] | MIC (Mycobacterium kansasii [13]) [µM] | MIC80 (Candida tropicalis [14]) [µM] | MIC (Mycobacterium kansasii [15]) [µM] | MIC (Mycobacterium kansasii [16]) [µM] | MIC50 (Aspergillus fumigatus [17]) [µM] | MIC50 (Aspergillus fumigatus [18]) [µM] | MIC [19] [µM] | also measured
O=C(O)CN1C(=O)/C(=C/c2ccccn2)SC1=S | ≥ 0.98 | 1000 (≈ 280 µg/mL) | inactive | ≥ 0.98 | 1000 (≈ 280 µg/mL) | ≥ 0.98 | Soluble | ≥ 0.98 | ≥ 0.98 | 500 (≈ 140 µg/mL) | inactive | inactive | 250 (≈ 70.1 µg/mL) | 1000 (≈ 280 µg/mL) | ≥ 0.98 | 1000 (≈ 280 µg/mL) | 500 (≈ 140 µg/mL) | ≥ 0.98 | ≥ 0.98 | 500 (≈ 140 µg/mL) | MIC50 [20]: ≥ 0.98 µM; MIC (Mycobacterium kansasii [21]): 500 µM (≈ 140 µg/mL); Activity (Lichtheimia corymbifera): inactive; MIC (Mycobacterium avium [22]): 1000 µM (≈ 280 µg/mL); MIC80 (Trichosporon asahii [23]): ≥ 0.98 µM; MIC50 [24]: ≥ 0.98 µM; MIC80 (Nakaseomyces glabratus [25]): ≥ 0.98 µM; Activity (Pseudomonas aeruginosa): inactive
O=C(CN1C(=O)CSC1=S)Oc1ccc(C(F)(F)F)cc1 | > 500 | 1000 (≈ 335 µg/mL) | inactive | 500 (≈ 168 µg/mL) | 1000 (≈ 335 µg/mL) | > 500 | Soluble | > 500 | > 500 | 1000 (≈ 335 µg/mL) | inactive | inactive | 500 (≈ 168 µg/mL) | 1000 (≈ 335 µg/mL) | > 500 | 1000 (≈ 335 µg/mL) | 1000 (≈ 335 µg/mL) | > 500 | > 500 | 1000 (≈ 335 µg/mL) | MIC95 (Staphylococcus aureus [26]): 15.6 µM (≈ 5.24 µg/mL); MIC95 (Escherichia coli [27]): > 500 µM; MIC95 (Escherichia coli [28]): > 500 µM; MIC95 (Staphylococcus aureus [29]): 15.6 µM (≈ 5.24 µg/mL); MIC95 (Staphylococcus aureus [30]): 62.5 µM (≈ 21 µg/mL); MIC95 [31]: 15.6 µM (≈ 5.24 µg/mL); MIC95 (Enterococcus [32]): 62.5 µM (≈ 21 µg/mL); MIC50 [20]: 125 µM (≈ 41.9 µg/mL); MIC (Mycobacterium kansasii [21]): 1000 µM (≈ 335 µg/mL); Activity (Lichtheimia corymbifera): inactive; MIC (Mycobacterium avium [22]): 1000 µM (≈ 335 µg/mL); MIC80 (Trichosporon asahii [23]): 500 µM (≈ 168 µg/mL); MIC50 [24]: 250 µM (≈ 83.8 µg/mL); MIC95 (Enterococcus [33]): 15.6 µM (≈ 5.24 µg/mL); MIC80 (Nakaseomyces glabratus [25]): > 500 µM; MIC95 (Staphylococcus aureus [34]): 62.5 µM (≈ 21 µg/mL); Activity (Pseudomonas aeruginosa): inactive; MIC95 [35]: 62.5 µM (≈ 21 µg/mL)
O=C(CN1C(=O)CSC1=S)Oc1ccc(Cl)cc1 | > 500 | 500 (≈ 151 µg/mL) | inactive | > 500 | 1000 (≈ 302 µg/mL) | > 500 | Soluble | > 500 | > 500 | 250 (≈ 75.4 µg/mL) | inactive | inactive | 250 (≈ 75.4 µg/mL) | 1000 (≈ 302 µg/mL) | > 500 | 500 (≈ 151 µg/mL) | 500 (≈ 151 µg/mL) | > 500 | > 500 | 500 (≈ 151 µg/mL) | MIC50 [20]: 500 µM (≈ 151 µg/mL); MIC (Mycobacterium kansasii [21]): 250 µM (≈ 75.4 µg/mL); Activity (Lichtheimia corymbifera): inactive; MIC (Mycobacterium avium [22]): 1000 µM (≈ 302 µg/mL); MIC80 (Trichosporon asahii [23]): > 500 µM; MIC50 [24]: 500 µM (≈ 151 µg/mL); MIC80 (Nakaseomyces glabratus [25]): > 500 µM; Activity (Pseudomonas aeruginosa): inactive
